Experimental data taken from publication PMC3982714 (International Journal of Oncology, 2012).
Like-named read-outs stand apart in the source and are kept apart here. Blank lines part the entries; values can stand above or below the compound they belong to.

Columns and labels:
[1] = Pharmacokinetics, HPLC analysis of plasma; format: in vivo, Fisher 344 rats
NF-κB subunit p65 [2] = experiment: Immunofluorescent staining of phospho-p65 in colon sections of AOM rats; format: in vivo, rat; details: AOM study, 40 weeks
In short: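 Colons from rats killed at week 40 were formalin-fixed and paraffin-embedded; 4 μm sections cut. Antigen retrieval by microwaving 15 min in 0.01 mol/l citrate, pH 6.0. Blocked with 5% donkey serum 30 min. Rabbit anti-phospho-p65 (Ser276) with mouse anti-β-catenin, or control IgG, applied overnight at 4°C. Fluorescent donkey secondaries 1 h at room temperature. Viewed by fluorescence microscopy.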

[3] = format: in vivo, Fisher 344 rats; details: 7 days
In short: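 Male Fisher 344 rats, 8–9 weeks old, 7 per group. […] Killed by CO2 1 h after the last dose. Stomach, small intestine and colon inspected for ulcers under magnification, then formalin-fixed for histology. Heart, liver, lung and kidney collected for toxicity analysis.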

β-catenin [4] = experiment: Immunofluorescent staining of β-catenin in colon sections of AOM rats; format: in vivo, rat; details: AOM study, 40 weeks
β-catenin [5] = experiment: Western blot of β-catenin in nuclear extracts of HCT116 cells; format: cell-based, human
In short: (§1)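 HCT116 cells grown in RPMI-1640. Cytoplasmic and nuclear fractions prepared by lysis, with NP-40 added at a later step; supernatant taken as cytoplasm. Nuclei washed, then resuspended in extraction buffer and pelleted. Standard western blot. Probes: rabbit anti-phospho-p65 (Ser276) for p65; mouse anti-β-catenin for β-catenin.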

PGE2 = PGE2 in culture media of LPS-stimulated macrophages by ELISA; format: cell-based, mouse; details: RAW 264.7 macrophages, 130 μM for 12 h, then LPS 100 ng/ml overnight
In short: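 RAW 264.7 mouse macrophages grown in DMEM. 1.5×10⁶ cells pre-incubated 12 h with test compound at 130 μM, then stimulated with LPS 100 ng/ml overnight. PGE2 in culture media measured by ELISA. Mean ± SEM, ANOVA.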

[6] = tested on: AOM-induced colonic ACF and tumors; format: in vivo, Fisher 344 rats; details: for Weight: average ± SE
In short: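 Male Fisher 344 rats, 3–4 weeks old, about 90 g, acclimated 1 week. AOM 15 mg/kg or saline given s.c. once weekly for 2 weeks. […] Rats weighed weekly. Week-20 colons formalin-fixed 24 h, stained with 0.2% methylene blue 3–5 min; ACF counted microscopically. Week-40 tumors counted; long and short diameters measured. Mean ± SEM, ANOVA.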

NF-κB subunit p65 [7] = experiment: Western blot of p65 in nuclear extracts of HCT116 cells; format: cell-based, human
In short: as §1

[8] = cited from earlier work
[9] = 20 weeks, saline, diet IBU 500 ppm or p-IBU 900 ppm
[10] = 40 weeks, saline, diet IBU 500 ppm or p-IBU 900 ppm

SMILES: CC(C)Cc1ccc(C(C)C(=O)O)cc1 (stereo not drawn) [ibuprofen, Ibuprofen]
- effect on phosphorylation of p65 (NF-κB activation) (NF-κB subunit p65 [2]): not ibuprofen inhibited
- rats with stomach ulceration ([3]; ibuprofen 670 mg/kg by gavage, 7 rats): 85.7%
- ulceration in stomach or intestine ([3]; low dose by gavage): did not lead to ulceration
- effect on AOM-induced β-catenin cytoplasmic accumulation and nuclear translocation (β-catenin [4]): reduced
- β-catenin levels in nuclear extracts compared to vehicle-treated control (β-catenin [5]): markedly decreased
- suppression of PGE2 production compared to LPS-treated control (PGE2): 84.1%
- Weight ([6]; 20 weeks, AOM, diet IBU 500 ppm or p-IBU 900 ppm): 406±118.91
- ACFs (ACF multiplicity) [6, 9]: 0
- Tumors [6, 9]: 0
- Weight [6, 9]: 416±6.11
- Weight ([6]; 40 weeks, AOM, diet IBU 500 ppm or p-IBU 900 ppm): 432±8.84
- ACFs [6, 10]: 0
- Tumors (tumor multiplicity) [6, 10]: 0
- Weight [6, 10]: 431±15.43
- reduction of the multiplicity of ACF compared with vehicle ([6]; week 20, AOM rats, diet ibuprofen 500 ppm or p-ibuprofen 900 ppm): 37.9%
- reduction of the multiplicity of colon tumors compared with vehicle ([6]; week 40, AOM rats, diet ibuprofen 500 ppm or p-ibuprofen 900 ppm): 56.6%
- nuclear translocation of the NF-κB subunit p65 (NF-κB activation) (NF-κB subunit p65 [7]): inhibitory effect was not observed

SMILES: CC(C)Cc1ccc(C(C)C(=O)OCCN(C)C)cc1.Cl (stereo not drawn) [ibuprofen-O(CH2)2N(CH3)2HCl]
- GI toxic side effects compared to the parent molecule [8]: decreased

SMILES: CC(C)Cc1ccc(C(C)C(=O)NCC(=O)O)cc1 (stereo not drawn) [ibuprofen-NHCH2COOH]
- GI toxic side effects compared to the parent molecule [8]: decreased

SMILES: CC(C)Cc1ccc(C(C)C(=O)O[C@@H]2O[C@H](C(=O)O)[C@@H](O)[C@H](O)[C@H]2O)cc1 (stereo partly drawn) [ibuprofen-glucuronide]
- plasma level of metabolite ([1]; 20 weeks (first value)): 1 µM
- plasma level of metabolite ([1]; 40 weeks): 1 µM

Continued, values first:

- plasma level of metabolite ([1]; 20 weeks (first value)): 3 µM
- plasma level of metabolite ([1]; 40 weeks): 3 µM
SMILES: CC(Cc1ccc(C(C)C(=O)O)cc1)C(=O)O (stereo not drawn) [carboxy-ibuprofen]

- plasma level of metabolite ([1]; group fed a diet of ibuprofen): 99 µM
- plasma level of metabolite ([1]; group fed a diet of p-ibuprofen): 102 µM
SMILES: CC(C(=O)O)c1ccc(CC(C)(C)O)cc1 (stereo not drawn) [2-OH-ibuprofen]

- plasma level of metabolite ([1]; 20 weeks (first value)): 4 µM
- plasma level of metabolite ([1]; 40 weeks): undetectable
SMILES: CC(C(=O)O)c1ccc(C(O)C(C)C)cc1 (stereo not drawn) [1-OH-ibuprofen]
